Data as given in ChEMBL document CHEMBL3259663, “3-Amido-3-aryl-piperidines: A Novel Class of Potent, Selective, and Orally Active GlyT1 Inhibitors” (ACS Med Chem Lett, 2014).

Experiments:
[1] = target: T1, Sodium- and chloride-dependent glycine transporter 1 (Homo sapiens, UniProt P48067); test: Inhibition of human GlyT1 expressed in cells assessed as [3H]glycine uptake; type: cell-based
T1 sequence (P48067 whole entry): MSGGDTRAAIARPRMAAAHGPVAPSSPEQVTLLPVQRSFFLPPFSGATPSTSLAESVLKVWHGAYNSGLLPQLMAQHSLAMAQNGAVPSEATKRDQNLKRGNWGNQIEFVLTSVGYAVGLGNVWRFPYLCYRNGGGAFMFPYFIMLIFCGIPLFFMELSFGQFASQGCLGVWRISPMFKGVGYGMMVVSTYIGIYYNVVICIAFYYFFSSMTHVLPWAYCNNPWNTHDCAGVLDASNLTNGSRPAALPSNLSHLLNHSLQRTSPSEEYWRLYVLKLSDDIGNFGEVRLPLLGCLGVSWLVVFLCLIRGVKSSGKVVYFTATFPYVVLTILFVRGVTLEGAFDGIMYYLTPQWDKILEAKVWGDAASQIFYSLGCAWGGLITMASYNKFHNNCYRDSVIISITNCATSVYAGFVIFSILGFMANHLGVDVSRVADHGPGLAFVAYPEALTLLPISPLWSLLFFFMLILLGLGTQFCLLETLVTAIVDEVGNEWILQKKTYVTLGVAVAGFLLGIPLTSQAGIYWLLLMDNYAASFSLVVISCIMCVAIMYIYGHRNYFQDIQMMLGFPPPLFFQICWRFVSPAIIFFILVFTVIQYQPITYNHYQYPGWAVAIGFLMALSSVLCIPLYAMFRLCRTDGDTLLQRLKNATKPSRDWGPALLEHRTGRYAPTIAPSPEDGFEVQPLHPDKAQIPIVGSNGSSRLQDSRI
In short: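 [³H]-glycine uptake inhibition in cells transfected with human GlyT1. EC₅₀ values are the average of at least two independent experiments.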

[2] = target: T1, Sodium- and chloride-dependent glycine transporter 1; test: Inhibition of GlyT1 (unknown origin)

EC50 [1] [nM]	IC50 [2] [nM]	Compound
1700		COc1cc(C(F)(F)F)cc(SC)c1C(=O)NC1(c2ccncn2)CCCN(C)C1 (racemic)
230		COc1cc(C(F)(F)F)cc(C(F)(F)F)c1C(=O)NC1(c2ccccc2)CCCN(C(C)C)C1 (racemic)
	140	COc1cc(C(F)(F)F)cc(C(F)(F)F)c1C(=O)NC1(c2ccccc2)CCCN(C)C1 (stereo not given)
180		COc1cc(C(F)(F)F)cc(SC)c1C(=O)NC1(c2ccc(F)cn2)CCCN(C)C1 (racemic)
54		COc1cc(C(F)(F)F)cc(SC)c1C(=O)NC1(c2cccnc2)CCCN(C)C1 (racemic)
67		CSc1cc(C(F)(F)F)ccc1C(=O)NC1(c2ccccc2)CCCN(C)C1 (racemic)
> 10000		COc1cc(C(F)(F)F)cc(SC)c1C(=O)NC1(c2ncccn2)CCCN(C)C1 (racemic)
> 10000		COc1cc(C(F)(F)F)cc(C(F)(F)F)c1C(=O)NC1(c2ccccc2)CCCN(C(=O)c2ccccc2)C1 (racemic)
25		COc1cc(C(F)(F)F)cc(SC)c1C(=O)NC1(c2cccc(Cl)c2)CCCN(C)C1 (racemic)
1670		COc1cc(C(F)(F)F)cc(SC)c1C(=O)NC1(c2cnccn2)CCCN(C)C1 (racemic)
> 10000		COc1cc(C(F)(F)F)cc(C(F)(F)F)c1C(=O)NC1(c2ccccc2)CCCN(S(C)(=O)=O)C1 (racemic)
110		COc1cccc(C2(NC(=O)c3c(OC)cc(C(F)(F)F)cc3SC)CCCN(C)C2)c1 (racemic)
230		CCN1CCCC(NC(=O)c2c(OC)cc(C(F)(F)F)cc2C(F)(F)F)(c2ccccc2)C1 (racemic)
170		COc1ccc(C2(NC(=O)c3c(OC)cc(C(F)(F)F)cc3SC)CCCN(C)C2)cc1 (racemic)
28		COc1cc(C(F)(F)F)cc(SC)c1C(=O)NC1(c2ccc(Cl)cc2)CCCN(C)C1 (racemic)
> 10000		CN1CCCC(NC(=O)c2ccc(C(F)(F)F)cc2C#N)(c2ccccc2)C1 (racemic)
4800		COc1cc(C(F)(F)F)ccc1C(=O)NC1(c2ccccc2)CCCN(C)C1 (racemic)
24		COc1cc(C(F)(F)F)cc(SC)c1C(=O)NC1(c2ccccc2)CCCN(C)C1 (racemic)

EC50 [1] [nM]	IC50 [2] [nM]	Compound
9900		CN1CCCC(NC(=O)c2ccc(C(F)(F)F)cc2F)(c2ccccc2)C1 (racemic)
660		COc1cc(C(F)(F)F)cc(C(F)(F)F)c1C(=O)NC1(c2ccccc2)CCCNC1 (racemic)
670		CN1CCCC(NC(=O)c2ccc(Cl)cc2Cl)(c2ccccc2)C1 (racemic)
48		COc1cc(C(F)(F)F)cc(SC)c1C(=O)NC1(c2cccc(F)c2)CCCN(C)C1 (racemic)
6700		COc1cc(C(F)(F)F)cc(C(F)(F)F)c1C(=O)NC1(c2ccccc2)CCCN(Cc2ccccc2)C1 (racemic)
26		COc1cc(C(F)(F)F)cc(SC)c1C(=O)NC1(c2ccc(F)cc2)CCCN(C)C1 (racemic)
270		COc1cc(C(F)(F)F)cc(C(F)(F)F)c1C(=O)NC1(c2ccccc2)CCCN(C2CCCC2)C1 (racemic)
320		Cc1cc(C(F)(F)F)ccc1C(=O)NC1(c2ccccc2)CCCN(C)C1 (racemic)
1500		COc1cccc(C(F)(F)F)c1C(=O)NC1(c2ccccc2)CCCN(C)C1 (racemic)
60		COc1cc(C(F)(F)F)cc(SC)c1C(=O)NC1(c2ccncc2)CCCN(C)C1 (racemic)
540		CN1CCCC(NC(=O)c2ccc(C(F)(F)F)cc2C(F)(F)F)(c2ccccc2)C1 (racemic)
300		CN1CCCC(NC(=O)c2ccc(C(F)(F)F)cc2Br)(c2ccccc2)C1 (racemic)
230		COc1cc(C(F)(F)F)cc(SC)c1C(=O)NC1(c2ccc(C)cc2)CCCN(C)C1 (racemic)
180		COc1cc(C(F)(F)F)cc(SC)c1C(=O)N[C@]1(c2ccccc2)CCCN(C)C1
380		COc1cc(C(F)(F)F)cc(C(F)(F)F)c1C(=O)NC1(c2ccccc2)CCCN(CC2CC2)C1 (racemic)
> 10000		CN1CCCC(NC(=O)c2ccc(C(F)(F)F)cc2)(c2ccccc2)C1 (racemic)
> 10000		COc1cc(C(F)(F)F)cc(C(F)(F)F)c1C(=O)NC1(c2ccccc2)CCCN(C(C)=O)C1 (racemic)
